Measurements reported in ChEMBL document CHEMBL4138314, “Synthesis and Evaluation of N-Phenyl-3-sulfamoyl-benzamide Derivatives as Capsid Assembly Modulators Inhibiting Hepatitis B Virus (HBV)” (J Med Chem, 2018).
pEC50: −log10 of the molar value. Values after ≈ are worked out from the molar mass of the structure shown. Active and inactive are the calls of the source. No cut-off for these calls is given here.

Assays:
HBV genotype D = test: Antiviral activity against HBV genotype D infected in human HepG2.2.15 cells assessed as inhibition of viral DNA level treated twice for 3 days measured after 6 days by real time PCR; assay type: functional, organism-based; conditions: Hepatitis B virus
Hepatitis B virus [1] = test: Antiviral activity against Hepatitis B virus infected in human HepG2.117 cells assessed as inhibition of viral DNA level after 3 days by real time PCR; assay type: functional, organism-based; conditions: HepG2.117, 72 h
[2] = Kinetic solubility of the compound at pH 7.4 after 4 hrs by UPLC-UV analysis; assay type: physicochemical; conditions: buffer, read-out: Kinetic_solubility
[3] = Cytotoxicity against human HepG2 cells after 4 days by resazurin assay; assay type: cell-based
[4] = Drug metabolism in human liver microsomes at 1 uM after 15 mins by LC-MS/MS analysis; assay type: ADME, microsome; conditions: read-out: Drug metabolism
Summary of the method: (§1)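 Compound incubated 15 min with human or mouse liver microsomes; stability expressed as percent turnover (metabolised) at 15 min.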

[5] = Drug metabolism in mouse liver microsomes at 1 uM after 15 mins by LC-MS/MS analysis; assay type: ADME, microsome; conditions: read-out: Drug metabolism; summary of the method: as §1
Hepatitis B virus [6] = test: Induction of HBV capsid core protein CP149 aggregation assessed as ratio between area under the curve for observed amount of core dimer and area under the curve for aggregated core protein at 20 uM after 24 hrs by size exclusion chromatographic analysis
Summary of the method: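 Recombinant HBV core assembly domain (aa 1–149, Cp149) was incubated with compound at 20 µM for 24 h, with a no-compound control run in parallel. Size exclusion chromatography gave the ratio of Cp149 dimer AUC to aggregated Cp149 AUC.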

[7] = target: Core antigen (Hepatitis B virus) (UniProt Q03732); test: Induction of HBV Maleimidyl BoDIPY-FL-labeled capsid Cp*150 mutant aggregation incubated for 30 mins measured every 10 secs for 30 mins by fluorescence quenching assay
Chain of Core antigen (Hepatitis B virus) (Q03732 as listed by the source): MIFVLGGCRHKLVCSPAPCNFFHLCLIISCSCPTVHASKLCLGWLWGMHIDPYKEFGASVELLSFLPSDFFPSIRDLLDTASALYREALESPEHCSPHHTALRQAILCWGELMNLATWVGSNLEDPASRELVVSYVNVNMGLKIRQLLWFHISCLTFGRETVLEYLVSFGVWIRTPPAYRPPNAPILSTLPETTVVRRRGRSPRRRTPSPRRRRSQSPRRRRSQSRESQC

[8] = Cytotoxicity against human HepG2 cells after 4 to 6 days by resazurin assay; assay type: cell-based; conditions: HepG2 cells

Row | SMILES | pEC50 (HBV genotype D) | pEC50 (Hepatitis B virus [1]) | solubility kinetic at 4 h [2] [µM] | CC50 at 96 h [3] [µM] | metabolised at 0.25 h, 1 µM [4] [%] | metabolised at 0.25 h, 1 µM [5] [%] | Ratio (Hepatitis B virus [6]) | Activity [7] | CC50 [8] [µM]
1 | O=C(Nc1nccs1)c1cc(S(=O)(=O)NC2CCCCC2)ccc1F | 4.53 | < 4.60 | > 100 | > 25 | 85 | 100 | 9.7 | inactive | –
2 | Cc1cc(F)cc(NC(=O)c2cccc(S(=O)(=O)NC3CCCC3)c2)c1 | 6.96 | 5.82 | 11 (≈ 4.14 µg/mL) | > 23 | 74 | 100 | – | Active | –
3 | Cc1cc(NC(=O)c2cccc(S(=O)(=O)NC3(C)COC3)c2)c(C)cc1F | 5.51 | 5.72 | > 100 | – | 1 | 78 | – | – | > 25
4 | N#Cc1cc(NC(=O)c2cccc(S(=O)(=O)N[C@H]3CCOC3)c2)ccc1F | 6.09 | 6.01 | > 100 | – | 13 | 27 | – | – | > 50
5 | O=C(Nc1ccncc1)c1cc(S(=O)(=O)NC2CCCCC2)ccc1F | 5.28 | 4.79 | > 100 | > 25 | 68 | 75 | 6 | inactive | –
6 | CC(C)NS(=O)(=O)c1cccc(C(=O)Nc2ccc(F)c(C(C)C)c2)c1 | 5.85 | 5.55 | 13 (≈ 4.92 µg/mL) | – | 31 | 96 | – | – | 29.8
7 | Cc1c(F)ccc(NC(=O)c2cccc(S(=O)(=O)N[C@H]3CCOC3)c2)c1F | 6.54 | 6.11 | > 100 | – | 25 | 66 | – | – | > 25
8 | O=C(Nc1ccc(F)c(F)c1)c1cccc(S(=O)(=O)N[C@H]2CCOC2)c1 | 6.42 | 6.29 | > 100 | – | 5 | 42 | – | – | > 50
9 | O=C(Nc1cccc(S(=O)(=O)NC2CCCCC2)c1)c1ccccc1 | 5.02 | < 4.60 | 10 (≈ 3.58 µg/mL) | > 25 | 99 | 100 | 7 | – | –
10 | O=C(Nc1cccnc1)c1cc(S(=O)(=O)NC2CCCCC2)ccc1F | – | 4.61 | > 100 | > 25 | 57 | 99 | 9.8 | inactive | –
11 | COc1cc(NC(=O)c2cccc(S(=O)(=O)N[C@H]3CCOC3)c2)ccc1F | 5.63 | 5.58 | > 100 | – | 20 | 35 | – | – | > 25
12 | O=C(Nc1ccc(F)c(F)c1)c1cccc(S(=O)(=O)NC2CCCC2)c1 | 7.03 | 6.44 | 46 (≈ 17.5 µg/mL) | > 25 | 45 | 86 | – | Active | –
13 | O=C(Nc1cc(F)cc(F)c1)c1cccc(S(=O)(=O)NC2CCCC2)c1 | 6.55 | 6.11 | 28 (≈ 10.7 µg/mL) | > 25 | 79 | 100 | – | Active | –
14 | Cc1cc(NC(=O)c2cccc(S(=O)(=O)N[C@H]3CCOC3)c2)c(F)cc1F | 5.65 | 5.48 | > 100 | – | 17 | 69 | – | – | > 25
15 | CN(C(=O)c1cccc(S(=O)(=O)NC2CCCC2)c1)c1ccc(F)cc1 | 4.05 | < 4.60 | > 100 | > 25 | 100 | 100 | – | inactive | –
16 | O=C(Nc1ccccc1)c1cc(S(=O)(=O)NC2CCCCC2)ccc1F | 6.18 | 6.22 | 21 (≈ 7.91 µg/mL) | > 25 | 63 | 100 | 0.1 | – | –
17 | O=C(Nc1cccc2ccccc12)c1cc(S(=O)(=O)NC2CCCCC2)ccc1F | 4.81 | < 4.60 | 12 (≈ 5.12 µg/mL) | > 25 | 94 | 100 | – | inactive | –
18 | O=C(Nc1ccc(F)cc1)c1cccc(S(=O)(=O)N2CCCCC2)c1 | 5.35 | 5.57 | 9 (≈ 3.26 µg/mL) | 70.4 | 65 | 99 | 0.4 | – | –
19 | O=C(Nc1ccc2ccccc2c1)c1cc(S(=O)(=O)NC2CCCCC2)ccc1F | 4.90 | < 4.60 | < 0.2 | 13 | 36 | 56 | 7.5 | inactive | –
20 | O=C(Nc1ccc(F)cc1)c1cccc(NC(=O)C2CCCCC2)c1 | 4.21 | < 4.60 | 7 (≈ 2.38 µg/mL) | 57.7 | 55 | 87 | 7.2 | – | –
21 | CC(=O)N1CCN(S(=O)(=O)c2cccc(C(=O)Nc3ccc(F)cc3)c2)CC1 | 5.15 | 5.20 | 86 (≈ 34.9 µg/mL) | > 100 | 19 | 52 | 0.9 | – | –
22 | CN1CCN(S(=O)(=O)c2cccc(C(=O)Nc3ccc(F)cc3)c2)CC1 | 4.58 | 4.95 | > 100 | > 100 | 53 | 84 | 6.3 | Active | –
23 | O=C(Nc1ccc(F)cc1)c1cccc(S(=O)(=O)N2CCOCC2)c1 | 5.07 | 4.96 | > 100 | > 100 | 27 | 69 | 0.6 | – | –
24 | Cc1cc(NC(=O)c2cccc(S(=O)(=O)NC3CCCC3)c2)ccc1F | 7.00 | 6.38 | 33 (≈ 12.4 µg/mL) | 48.2 | 66 | 97 | 0.02 | Active | –
25 | CC(C)(C)NS(=O)(=O)c1cccc(C(=O)Nc2ccc(F)cc2)c1 | 5.91 | 5.64 | 1 (≈ 0.35 µg/mL) | 52.5 | 15 | 31 | 0.9 | – | –
